IC50 data for 35 molecules are collected here from ChEMBL document CHEMBL3763122, “Synthesis, vasorelaxant activity and 2D-QSAR study of some novel pyridazine derivatives” (Eur J Med Chem, 2016).

The nature of this test: Vasorelaxant activity in Wistar rat thoracic aortic ring precontracted with norepinephrine hydrochloride. The test is classed as functional. The note with it: Thoracic aorta. The essentials:
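Isolated rat thoracic aortic rings held at 2 g resting tension for 2 h. Contraction to norepinephrine hydrochloride (10^-6 M) measured before and after exposure to increasing concentrations of compound. Compounds dissolved in DMSO as a 0.01 M stock. DMSO-alone controls run at matching concentrations. Doxazosin mesylate served as reference standard.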

Where a name gives a salt, the structure may show the parent alone.

The term IC50 denotes the concentration needed to halve the response being measured. Low values mean inhibition by little substance, high ones a need for much substance. For `CCOC(=O)c1cnn(-c2ccc(-c3ccccc3)nn2)c1N`, the IC50 was 254 µM.
Consider `COc1ccccc1-c1ccc(N2CCCC2)nn1`, for which the IC50 was 284 µM.
Under `Cc1cc(C)n(-c2ccc(-c3ccc(Cl)cc3)nn2)n1` stands 213 µM.
Regarding `COc1ccc(/C=N/Nc2ccc(-c3ccccc3OC)nn2)cc1`, inhibition was half-maximal at 200 µM (IC50).
For the molecule `COc1ccccc1-c1ccc(N/N=C/c2ccc(C(F)(F)F)cc2)nn1`, the IC50 turned out to be 248 µM. The IC50 values of the last two molecules are within 1.5-fold of each other.
`COc1ccc(/C=N/Nc2ccc(-c3ccc(Cl)cc3)nn2)c(OC)c1` registered an IC50 of 205 µM. This IC50 and that of the molecule before are within 1.5-fold of each other.
`COc1ccccc1-c1ccc(NNC(=O)NC2CCCCC2)nn1` had an IC50 of 266 µM.
Under `c1ccc(-c2ccc(N3CCCC3)nn2)cc1` stands 235 µM; under `COc1ccccc1-c1ccc(N/N=C/c2cc(OC)c(OC)c(OC)c2)nn1`, 221 µM; under `COc1ccccc1-c1ccc(-n2nc(C)cc2C)nn1`, 299 µM.
`COc1ccc(-c2ccc(-n3nc(C)cc3C)nn2)cc1` came in with an IC50 of 323 µM.
`COc1cc(/C=N/Nc2ccc(-c3ccc(Cl)cc3)nn2)cc(OC)c1OC` came in with an IC50 of 255 µM.
Molecule `Clc1ccc(-c2ccc(N3CCCC3)nn2)cc1` gave an IC50 of 300 µM.
Then `NNc1ccc(-c2ccc(Cl)cc2)nn1`, with 275 µM; and `COc1ccc(-c2ccc(-n3ccnc3)nn2)cc1`, with 259 µM; and `CCOC(=O)c1cnn(-c2ccc(-c3ccccc3OC)nn2)c1N`, with 225 µM.
Take `O=C(NNc1ccc(-c2ccc(Cl)cc2)nn1)Nc1ccccc1`: the half-maximal inhibitory concentration (IC50) stood at 207 µM.
For `COc1ccc(-c2ccc(NN)nn2)cc1`, the IC50 is 235 µM.
For `c1ccc(-c2ccc(-n3ccnc3)nn2)cc1`, it took 273 µM to reach half-maximal inhibition (IC50).
Turning to `COc1ccc(/C=N/Nc2ccc(-c3ccccc3OC)nn2)c(OC)c1`, inhibition was half-maximal at 259 µM (IC50).
For `COc1ccccc1-c1ccc(NN)nn1`, the IC50 came to 279 µM.
On to `Clc1ccc(-c2ccc(-n3ccnc3)nn2)cc1`, for which the IC50 amounted to 255 µM.
Under `COc1ccccc1-c1ccc(-n2ncc(C#N)c2N)nn1` stands 316 µM; under `NNc1ccc(-c2ccccc2)nn1`, 206 µM; under `COc1ccc(-c2ccc(-n3ncc(C#N)c3N)nn2)cc1`, 260 µM.
In the case of `N#Cc1cnn(-c2ccc(-c3ccccc3)nn2)c1N`, the IC50 was 287 µM.
Take `CCOC(=O)c1cnn(-c2ccc(-c3ccc(Cl)cc3)nn2)c1N`: the IC50 was found to be 230 µM.
`FC(F)(F)c1ccc(/C=N/Nc2ccc(-c3ccc(Cl)cc3)nn2)cc1` had an IC50 of 209 µM.
The molecule `COc1ccc(/C=N/Nc2ccc(-c3ccc(Cl)cc3)nn2)cc1` had an IC50 of 217 µM.
Turning to `COc1ccccc1-c1ccc(-n2ccnc2)nn1`, the IC50 was found to be 205 µM.
Molecule `CCOC(=O)c1cnn(-c2ccc(-c3ccc(OC)cc3)nn2)c1N` gave an IC50 of 216 µM. The IC50 values of the last two molecules are within 1.5-fold of each other.
Molecule `O=C(NNc1ccc(-c2ccc(Cl)cc2)nn1)NC1CCCCC1` returned an IC50 of 177 µM. This IC50 and that of the molecule before are within 1.5-fold of each other.
Then `N#Cc1cnn(-c2ccc(-c3ccc(Cl)cc3)nn2)c1N`, with 310 µM; and `Cc1cc(C)n(-c2ccc(-c3ccccc3)nn2)n1`, with 198 µM; and `COc1cc2nc(N3CCN(C(=O)C4COc5ccccc5O4)CC3)nc(N)c2cc1OC` (stereo not given) [DOXAZOSIN MESYLATE], with 226 µM.
